Laboratory results published in ChEMBL document CHEMBL1125797, “Synthesis, characterization and myocardial uptake of cationic bis(arene)technetium(I) complexes” (J Med Chem, 1991).

Legend:
Rattus norvegicus [1] = assay: Biodistribution of compound in rat liver at 5 min after intravenous administration; format: ADME, organism-based; conditions: in vivo
Method in brief: (§1)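 Rats received the 99mTc complex in normal saline (~12.5 μCi/mL) by lateral tail vein injection at ~25 μCi/kg and were killed by cervical dislocation at the stated time. Tissues were washed with saline, blotted, weighed and γ-counted to give percent injected dose/g. Time-course values are averages of male and female rats.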

Rattus norvegicus [2] = assay: Biodistribution of compound in rat liver at 90 min after intravenous administration; format: ADME, organism-based; conditions: in vivo, 1.5 h; method in brief: as §1
Rattus norvegicus [3] = assay: Biodistribution of compound in rat lungs at 1440 min after intravenous administration; format: ADME, organism-based, Lung; conditions: in vivo, 24 h; method in brief: as §1
Rattus norvegicus [4] = assay: Biodistribution of compound in rat lungs at 180 min after intravenous administration; format: ADME, organism-based, Lung; conditions: in vivo, 3 h; method in brief: as §1
Rattus norvegicus [5] = assay: Biodistribution of compound in rat lungs at 360 min after intravenous administration; format: ADME, organism-based, Lung; conditions: in vivo, 6 h; method in brief: as §1
Rattus norvegicus [6] = assay: Biodistribution of compound in rat lungs at 45 min after intravenous administration; format: ADME, organism-based, Lung; conditions: in vivo, 0.75 h; method in brief: as §1
Rattus norvegicus [7] = assay: Biodistribution of compound in rat lungs at 5 min after intravenous administration; format: ADME, organism-based, Lung; conditions: in vivo; method in brief: as §1
Rattus norvegicus [8] = assay: Biodistribution of compound in rat lungs at 90 min after intravenous administration; format: ADME, organism-based, Lung; conditions: in vivo, 1.5 h; method in brief: as §1
Rattus norvegicus [9] = assay: Biodistribution of compound in rat muscle at 1440 min after intravenous administration; format: ADME, organism-based, Muscle tissue; conditions: in vivo, 24 h; method in brief: as §1
Rattus norvegicus [10] = assay: Biodistribution of compound in rat muscle at 180 min after intravenous administration; format: ADME, organism-based, Muscle tissue; conditions: in vivo, 3 h; method in brief: as §1
Rattus norvegicus [11] = assay: Biodistribution of compound in rat muscle at 360 min after intravenous administration; format: ADME, organism-based, Muscle tissue; conditions: in vivo, 6 h; method in brief: as §1
Rattus norvegicus [12] = assay: Biodistribution of compound in rat muscle at 45 min after intravenous administration; format: ADME, organism-based, Muscle tissue; conditions: in vivo, 0.75 h; method in brief: as §1
Rattus norvegicus [13] = assay: Biodistribution of compound in rat muscle at 5 min after intravenous administration; format: ADME, organism-based, Muscle tissue; conditions: in vivo; method in brief: as §1
Rattus norvegicus [14] = assay: Biodistribution of compound in rat muscle at 90 min after intravenous administration; format: ADME, organism-based, Muscle tissue; conditions: in vivo, 1.5 h; method in brief: as §1
Rattus norvegicus [15] = assay: Biodistribution of compound in rat bone at 1440 min after intravenous administration; format: ADME, organism-based, Bone element; conditions: in vivo, 24 h
Method in brief: (§2)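 Time course in Sprague-Dawley rats after lateral tail-vein injection of the 99mTc complex in normal saline (~12.5 μCi/mL) at ~25 μCi/kg. Tissues were sampled at the stated times, washed with saline, blotted, weighed and γ-counted to give percent injected dose per g. Values are averages of male and female rats.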

Rattus norvegicus [16] = assay: Biodistribution of compound in rat bone at 180 min after intravenous administration; format: ADME, organism-based, Bone element; conditions: in vivo, 3 h; method in brief: as §2
Rattus norvegicus [17] = assay: Biodistribution of compound in rat bone at 45 min after intravenous administration; format: ADME, organism-based, Bone element; conditions: in vivo, 0.75 h; method in brief: as §2
Rattus norvegicus [18] = assay: Biodistribution of compound in rat bone at 5 min after intravenous administration; format: ADME, organism-based, Bone element; conditions: in vivo; method in brief: as §2
Rattus norvegicus [19] = assay: Biodistribution of compound in rat bone at 90 min after intravenous administration; format: ADME, organism-based, Bone element; conditions: in vivo, 1.5 h; method in brief: as §2
Rattus norvegicus [20] = assay: Biodistribution of compound in rat bone marrow at 1440 min after intravenous administration; format: ADME, organism-based; conditions: in vivo, 24 h; method in brief: as §2
Rattus norvegicus [21] = assay: Biodistribution of compound in rat bone marrow at 180 min after intravenous administration; format: ADME, organism-based; conditions: in vivo, 3 h; method in brief: as §2
Rattus norvegicus [22] = assay: Biodistribution of compound in rat bone marrow at 360 min after intravenous administration; format: ADME, organism-based; conditions: in vivo, 6 h; method in brief: as §2
Rattus norvegicus [23] = assay: Biodistribution of compound in rat bone marrow at 45 min after intravenous administration; format: ADME, organism-based; conditions: in vivo, 0.75 h; method in brief: as §2
Rattus norvegicus [24] = assay: Biodistribution of compound in rat bone marrow at 90 min after intravenous administration; format: ADME, organism-based; conditions: in vivo, 1.5 h; method in brief: as §2
Rattus norvegicus [25] = assay: Biodistribution of compound in rat bone marrow at 5 min after intravenous administration; format: ADME, organism-based; conditions: in vivo; method in brief: as §2
Rattus norvegicus [26] = assay: Biodistribution of compound in rat brain after 5 min of administration; format: ADME, organism-based; conditions: in vivo
Rattus norvegicus [27] = assay: Biodistribution of compound in rat eye at 1440 min after intravenous administration; format: ADME, organism-based; conditions: in vivo, 24 h; method in brief: as §2
Rattus norvegicus [28] = assay: Biodistribution of compound in rat eye at 180 min after intravenous administration; format: ADME, organism-based; conditions: in vivo, 3 h; method in brief: as §2
Rattus norvegicus [29] = assay: Biodistribution of compound in rat eye at 360 min after intravenous administration; format: ADME, organism-based; conditions: in vivo, 6 h; method in brief: as §2
Rattus norvegicus [30] = assay: Biodistribution of compound in rat eye at 45 min after intravenous administration; format: ADME, organism-based; conditions: in vivo, 0.75 h; method in brief: as §2
Rattus norvegicus [31] = assay: Biodistribution of compound in rat eye at 5 min after intravenous administration; format: ADME, organism-based; conditions: in vivo; method in brief: as §2
Rattus norvegicus [32] = assay: Biodistribution of compound in rat eye at 90 min after intravenous administration; format: ADME, organism-based; conditions: in vivo, 1.5 h; method in brief: as §2
Rattus norvegicus [33] = assay: Biodistribution of compound in rat feces at 1440 min after intravenous administration; format: ADME, organism-based; conditions: in vivo, 24 h
Rattus norvegicus [34] = assay: Biodistribution of compound in rat feces at 360 min after intravenous administration; format: ADME, organism-based; conditions: in vivo, 6 h
Rattus norvegicus [35] = assay: Biodistribution of compound in rat liver at 45 min after intravenous administration; format: ADME, organism-based; conditions: in vivo, 0.75 h; method in brief: as §1
Rattus norvegicus [36] = assay: Biodistribution of compound in rat blood at 45 min after intravenous administration; format: ADME, organism-based; conditions: in vivo, 0.75 h; method in brief: as §2
Rattus norvegicus [37] = assay: Biodistribution of compound in rat bone at 360 min after intravenous administration; format: ADME, organism-based, Bone element; conditions: in vivo, 6 h; method in brief: as §2

Substance: Bis(1,3,5-trimethylbenzene)technetium
- Dose/g (Rattus norvegicus [1]): 10.4 % dose/organ
- Dose/g (Rattus norvegicus [2]): 3.6 % dose/organ
- Dose/g (Rattus norvegicus [3]): 0.2 % dose/organ
- Dose/g (Rattus norvegicus [4]): 0.48 % dose/organ
- Dose/g (Rattus norvegicus [5]): 0.34 % dose/organ
- Dose/g (Rattus norvegicus [6]): 0.86 % dose/organ
- Dose/g (Rattus norvegicus [7]): 1.15 % dose/organ
- Dose/g (Rattus norvegicus [8]): 0.6 % dose/organ
- Dose/g (Rattus norvegicus [9]): 25 % dose/organ
- Dose/g (Rattus norvegicus [10]): 30 % dose/organ
- Dose/g (Rattus norvegicus [11]): 29 % dose/organ
- Dose/g (Rattus norvegicus [12]): 26 % dose/organ
- Dose/g (Rattus norvegicus [13]): 30 % dose/organ
- Dose/g (Rattus norvegicus [14]): 25 % dose/organ
- Dose/g (Rattus norvegicus [15]): 0.8 % dose/organ
- Dose/g (Rattus norvegicus [16]): 1.5 % dose/organ
- Dose/g (Rattus norvegicus [17]): 1.8 % dose/organ
- Dose/g (Rattus norvegicus [18]): 3.5 % dose/organ
- Dose/g (Rattus norvegicus [19]): 1.4 % dose/organ
- Dose/g (Rattus norvegicus [20]): 0.02 % dose/organ
- Dose/g (Rattus norvegicus [21]): 0.13 % dose/organ
- Dose/g (Rattus norvegicus [22]): 0.09 % dose/organ
- Dose/g (Rattus norvegicus [23]): 0.36 % dose/organ
- Dose/g (Rattus norvegicus [24]): 0.13 % dose/organ
- Dose/g (Rattus norvegicus [25]): 0.37 % dose/organ
- Dose/g (Rattus norvegicus [26]): 0.1%
- Dose/g (Rattus norvegicus [27]): 0.01 % dose/organ
- Dose/g (Rattus norvegicus [28]): 0.016 % dose
- Dose/g (Rattus norvegicus [29]): 0.019 % dose
- Dose/g (Rattus norvegicus [30]): 0.028 % dose
- Dose/g (Rattus norvegicus [31]): 0.041 % dose
- Dose/g (Rattus norvegicus [32]): 0.044 % dose
- Dose/g (Rattus norvegicus [33]): 36.2 % dose
- Dose/g (Rattus norvegicus [34]): 0.4 % dose
- Dose/g (Rattus norvegicus [35]): 3.1 % dose
- Dose/ml (Rattus norvegicus [36]): 1.24 % dose
- Dose/g (Rattus norvegicus [37]): 1.3 % dose
